Data taken from ChEMBL document CHEMBL2086235, “A novel thiazolidine compound induces caspase-9 dependent apoptosis in cancer cells” (Bioorg Med Chem, 2012).
Active and inactive are the calls of the source. The rule behind the calls is not given here.

Experiments:
Format in all cases: functional, cell-based
Huh-7 [1] = test: Growth inhibition of human HuH7 cells incubated for 48 hrs by Giemsa staining
Outline: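 Cells grown overnight, compound added from DMSO solution, then incubated 48 h more. Attached cells stained with Giemsa and photographed; qualitative read-out.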

Huh-7 [2] = test: Induction of cell death in human HuH7 cells at 2.5 to 40 uM incubated for 72 hrs by SRB assay
Outline: (§1)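 Cells seeded and grown 24 h at 37 °C, then treated 72 h in triplicate. Fixed with cold 10% TCA 1 h at 4 °C, stained with 0.4% SRB in 1% acetic acid 10 min, washed in 1% acetic acid. Dye solubilized in 10 mM Tris base; absorbance read at 515 nm. Normalized to DMSO control and Tz; three independent experiments.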

HCT-116 = test: Induction of cell death in human HCT116 cells at 2.5 to 40 uM incubated for 72 hrs by SRB assay; outline: as §1
MCF7 = test: Induction of cell death in human MCF7 cells at 2.5 to 40 uM incubated for 72 hrs by SRB assay; outline: as §1

| SMILES | growth inhibition (GI) (Huh-7 [1]) | other results |
| --- | --- | --- |
| CC(C)(C)C(=O)N(CC(=O)O)C[C@@H]1CSC(c2ccccc2)N1C(=O)c1ccccc1 (stereo partly drawn) | inactive | – |
| CC(C)(C)C(=O)N(CCc1ccsc1)C[C@@H]1CSC(c2ccccc2)N1C(=O)c1ccccc1 (stereo partly drawn) | inactive | Activity (Huh-7 [2]): inactive; Activity (HCT-116): inactive; Activity (MCF7): inactive |
| CCCCCCC(=O)N(CC(=O)O)C[C@@H]1CSC(c2ccccc2)N1C(=O)c1ccccc1 (stereo partly drawn) | inactive | – |
| CCCCCCC(=O)N(CC(=O)OC)C[C@@H]1CSC(c2ccccc2)N1C(=O)c1ccccc1 (stereo partly drawn) | inactive | – |
| CCCCCCC(=O)N(CCc1ccsc1)C[C@@H]1CSC(c2ccccc2)N1C(=O)c1ccccc1 (stereo partly drawn) | inactive | – |
| CCCCCCC(C)NC(=O)[C@@H]1CSC(c2ccccc2)N1C(=O)Cn1cc(C)c(=O)[nH]c1=O (stereo partly drawn) | inactive | – |
| CCCCCCCCCCC(=O)N(CC(=O)O)C[C@@H]1CSC(c2ccccc2)N1C(=O)c1ccccc1 (stereo partly drawn) | inactive | – |
| CCCCCCCCCCC(=O)N(CC(=O)OC)C[C@@H]1CSC(c2ccccc2)N1C(=O)c1ccccc1 (stereo partly drawn) | inactive | – |
| CCCCCCCCCCC(=O)N(CCc1ccsc1)C[C@@H]1CSC(c2ccccc2)N1C(=O)c1ccccc1 (stereo partly drawn) | inactive | – |
| CCCCCCCCCCCCNC(=O)[C@@H]1CSC(c2ccccc2)N1C(=O)Cn1cc(C)c(=O)[nH]c1=O (stereo partly drawn) | inactive | – |
| CCOC(=O)Cn1cc(C(=O)N2C(c3ccccc3)SC[C@H]2C(=O)OCC)nn1 (stereo partly drawn) | inactive | – |
| CCOC(=O)[C@@H]1CSC(c2ccccc2)N1C(=O)c1cn(CC(=O)OCc2ccccc2)nn1 (stereo partly drawn) | inactive | – |
| CCOC(=O)[C@@H]1CSC(c2ccccc2)N1C(=O)c1cn(CC(O)CO)nn1 (stereo partly drawn) | inactive | – |
| CCOC(=O)[C@@H]1CSC(c2ccccc2)N1C(=O)c1cn(CC2OCOC2(C)C)nn1 (stereo partly drawn) | inactive | – |
| CCOC(=O)[C@@H]1CSC(c2ccccc2)N1C(=O)c1cn(CCCCCCO)nn1 (stereo partly drawn) | inactive | – |
